Test results taken from ChEMBL document CHEMBL2331220, “Benzimidazole clubbed with triazolo-thiadiazoles and triazolo-thiadiazines: new anticancer agents” (2013).

What was measured:
Format in all cases: functional
[1] = system: M14; test: Cytotoxicity against human M14 cells after 48 hrs by SRB assay; settings: M14, 48 h
Summary of the method: (§1)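 NCI 60-line five-dose screen. Cells were preincubated 24 h at 37 °C under 5% CO2 and 100% humidity, and time-zero plates were TCA-fixed when compound was added. Five 10-fold concentrations (0.01–100) were tested for 48 h. Cells were fixed with cold TCA (final 10%, 60 min, 4 °C), stained with 0.4% SRB for 10 min, and read at 515 nm. GI50, TGI and LC50 came from growth-percentage formulas, with out-of-range values given as > or <.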

[2] = system: CAKI-1; test: Cytotoxicity against human Caki1 cells after 48 hrs by SRB assay; settings: CAKI-1, 48 h; summary of the method: as §1
[3] = system: UO-31; test: Cytotoxicity against human UO31 cells after 48 hrs by SRB assay; settings: UO-31, 48 h
Summary of the method: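 NCI 60-line five-dose screen: cells plated, held 24 h at 37 °C, 5% CO₂ before treatment, with a TCA-fixed time-zero plate. Five final concentrations (0.01–100 µM, 10-fold dilutions) for 48 h. Cells fixed with cold TCA (10% final) and stained with 0.4% SRB in 1% acetic acid. Dye dissolved in 10 mM Tris and read at 515 nm. GI₅₀, TGI and LC₅₀ taken from percent-growth curves.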

[4] = system: NCI/ADR-RES; test: Cytotoxicity against human NCI/ADR-RES cells after 48 hrs by SRB assay; summary of the method: as §1
[5] = system: RXF 393; test: Cytotoxicity against human RXF393 cells after 48 hrs by SRB assay; settings: RXF 393, 48 h; summary of the method: as §1
[6] = system: COLO 205; test: Cytotoxicity against human COLO205 cells after 48 hrs by SRB assay; settings: COLO 205, 48 h; summary of the method: as §1
[7] = read-out: LC50 (the source's name)
[8] = read-out: pLC50 (the source's name) (converted)

Q: With O=C(CCc1nnc2sc(-c3ccc(Cl)cc3Cl)nn12)c1nc2ccccc2[nH]1 as the compound, how does the GI50 ([1]; read-out: GI50) read?
A: 596 nM

Q: And the TGI ([1]; read-out: TGI)?
A: 2450 nM

Q: What about the GI50 ([1]; read-out: pGI50 (converted)) of the same compound?
A: 603 nM

Q: What about the TGI ([1]; read-out: pTGI (converted)) of the same compound?
A: 2450 nM

Q: What about the GI50 ([2]; read-out: GI50) of the same compound?
A: 1450 nM

Q: What about the TGI ([2]; read-out: TGI) of the same compound?
A: 3440 nM

Q: What about the GI50 ([2]; read-out: pGI50 (converted)) of the same compound?
A: 1450 nM

Q: And the TGI ([2]; read-out: pTGI (converted))?
A: 3470 nM

Q: What about the GI50 ([3]; read-out: GI50) of the same compound?
A: 576 nM

Q: What about the LC50 ([3]; read-out: LC50) of the same compound?
A: 4630 nM

Q: And the TGI ([3]; read-out: TGI)?
A: 2020 nM

Q: And the GI50 ([3]; read-out: pGI50 (converted))?
A: 575 nM

Q: What about the LC50 ([3]; read-out: pLC50 (converted)) of the same compound?
A: 4680 nM

Q: And the TGI ([3]; read-out: pTGI (converted))?
A: 2040 nM

Q: And the GI50 ([4]; read-out: GI50)?
A: 1560 nM

Q: What about the LC50 ([4]; read-out: LC50) of the same compound?
A: > 100000 nM

Q: What about the TGI ([4]; read-out: TGI) of the same compound?
A: 5800 nM

Q: And the GI50 ([4]; read-out: pGI50 (converted))?
A: 1550 nM

Q: And the LC50 ([4]; read-out: pLC50 (converted))?
A: > 100000 nM

Q: And the TGI ([4]; read-out: pTGI (converted))?
A: 5750 nM

Q: And the GI50 ([5]; read-out: GI50)?
A: 674 nM

Q: What about the CC50 [5, 7] of the same compound?
A: 4550 nM

Q: And the TGI ([5]; read-out: TGI)?
A: 1990 nM

Q: And the GI50 ([5]; read-out: pGI50 (converted))?
A: 676 nM

Q: And the CC50 [5, 8]?
A: 4570 nM

Q: And the TGI ([5]; read-out: pTGI (converted))?
A: 2000 nM

Q: And the GI50 ([6]; read-out: GI50)?
A: 767 nM

Q: And the CC50 [6, 7]?
A: 5500 nM

Q: What about the TGI ([6]; read-out: TGI) of the same compound?
A: 2210 nM

Q: And the GI50 ([6]; read-out: pGI50 (converted))?
A: 759 nM

Q: And the CC50 [6, 8]?
A: 5500 nM

Q: What about the TGI ([6]; read-out: pTGI (converted)) of the same compound?
A: 2190 nM
